Measured values: ChEMBL document CHEMBL5338774, “Quinazoline-2-Carboxamides as Selective PET Radiotracers for Matrix Metalloproteinase-13 Imaging in Atherosclerosis” (J Med Chem, 2023)

What was measured:
[1] = molecular target: Collagenase 3 (Homo sapiens, UniProt P45452); assay: Inhibition of human recombinant MMP-13 using Mca-Lys-Pro-Leu-GlyLeu-Dpa-Ala-Arg-NH2 as substrate preincubated for 30 mins followed by substrate addition by fluorescence based analysis
[2] = molecular target: Neutrophil collagenase (Homo sapiens, UniProt P22894); assay: Inhibition of human recombinant MMP-8 incubated for 30 mins by fluorescence based analysis
Sequence of Neutrophil collagenase (P22894 whole entry): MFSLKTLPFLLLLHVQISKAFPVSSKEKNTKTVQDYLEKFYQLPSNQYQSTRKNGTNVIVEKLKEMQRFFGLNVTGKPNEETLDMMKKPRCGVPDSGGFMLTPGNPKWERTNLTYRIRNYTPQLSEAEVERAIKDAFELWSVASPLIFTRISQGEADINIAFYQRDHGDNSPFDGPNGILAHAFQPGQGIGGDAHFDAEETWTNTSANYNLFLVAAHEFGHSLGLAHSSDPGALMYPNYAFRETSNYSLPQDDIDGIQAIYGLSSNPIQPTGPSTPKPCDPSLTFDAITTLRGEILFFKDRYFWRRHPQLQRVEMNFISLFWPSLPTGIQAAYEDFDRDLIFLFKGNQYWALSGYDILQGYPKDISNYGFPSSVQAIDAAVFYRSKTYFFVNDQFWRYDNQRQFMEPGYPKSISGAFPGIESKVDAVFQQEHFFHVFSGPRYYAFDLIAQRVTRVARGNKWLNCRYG

[3] = molecular target: 72 kDa type IV collagenase (Homo sapiens, UniProt P08253); assay: Inhibition of human recombinant MMP-2 incubated for 30 mins by fluorescence based analysis
Sequence of 72 kDa type IV collagenase (P08253 whole entry): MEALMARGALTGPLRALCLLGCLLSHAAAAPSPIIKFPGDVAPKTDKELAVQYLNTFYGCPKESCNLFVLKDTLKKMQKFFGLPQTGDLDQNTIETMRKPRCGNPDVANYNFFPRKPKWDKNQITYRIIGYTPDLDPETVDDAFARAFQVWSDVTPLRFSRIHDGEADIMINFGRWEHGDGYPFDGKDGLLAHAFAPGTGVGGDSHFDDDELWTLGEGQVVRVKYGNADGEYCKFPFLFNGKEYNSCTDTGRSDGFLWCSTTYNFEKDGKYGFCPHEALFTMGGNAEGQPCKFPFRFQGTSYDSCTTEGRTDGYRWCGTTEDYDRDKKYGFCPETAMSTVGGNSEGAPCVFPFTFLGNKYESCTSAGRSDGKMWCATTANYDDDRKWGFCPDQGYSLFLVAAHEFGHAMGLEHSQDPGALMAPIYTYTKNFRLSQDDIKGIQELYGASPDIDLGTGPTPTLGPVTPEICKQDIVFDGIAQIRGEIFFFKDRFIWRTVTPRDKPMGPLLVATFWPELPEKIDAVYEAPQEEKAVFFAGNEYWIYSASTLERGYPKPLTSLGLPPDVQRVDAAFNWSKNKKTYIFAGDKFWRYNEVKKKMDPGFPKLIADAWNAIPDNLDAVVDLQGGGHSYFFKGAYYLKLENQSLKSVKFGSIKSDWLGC

[4] = molecular target: Matrix metalloproteinase-9 (Homo sapiens, UniProt P14780); assay: Inhibition of human recombinant MMP-9 incubated for 30 mins by fluorescence based analysis
Sequence of Matrix metalloproteinase-9 (P14780 whole entry): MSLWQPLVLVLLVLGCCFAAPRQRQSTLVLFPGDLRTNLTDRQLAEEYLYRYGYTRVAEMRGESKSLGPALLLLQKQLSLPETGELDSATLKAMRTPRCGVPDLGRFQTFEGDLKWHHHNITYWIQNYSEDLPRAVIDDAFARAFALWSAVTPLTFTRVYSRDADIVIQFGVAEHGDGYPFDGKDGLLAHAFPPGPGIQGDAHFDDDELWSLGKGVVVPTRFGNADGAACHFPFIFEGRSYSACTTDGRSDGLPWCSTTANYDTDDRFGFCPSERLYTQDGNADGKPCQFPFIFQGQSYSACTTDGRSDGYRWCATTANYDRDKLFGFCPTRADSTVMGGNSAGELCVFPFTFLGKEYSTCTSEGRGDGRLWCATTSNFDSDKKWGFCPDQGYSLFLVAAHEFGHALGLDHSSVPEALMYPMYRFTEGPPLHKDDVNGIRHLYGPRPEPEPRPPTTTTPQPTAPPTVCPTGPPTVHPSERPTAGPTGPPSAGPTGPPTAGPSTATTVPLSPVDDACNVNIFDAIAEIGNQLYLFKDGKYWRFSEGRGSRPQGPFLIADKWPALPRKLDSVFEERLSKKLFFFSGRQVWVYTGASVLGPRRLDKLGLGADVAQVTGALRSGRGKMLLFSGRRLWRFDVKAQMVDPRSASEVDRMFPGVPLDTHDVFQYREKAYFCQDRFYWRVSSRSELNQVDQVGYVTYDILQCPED

[5] = molecular target: T1, Interstitial collagenase (Homo sapiens, UniProt P03956); assay: Inhibition of human recombinant MMP-1 incubated for 30 mins by fluorescence based analysis
T1 sequence (P03956 whole entry): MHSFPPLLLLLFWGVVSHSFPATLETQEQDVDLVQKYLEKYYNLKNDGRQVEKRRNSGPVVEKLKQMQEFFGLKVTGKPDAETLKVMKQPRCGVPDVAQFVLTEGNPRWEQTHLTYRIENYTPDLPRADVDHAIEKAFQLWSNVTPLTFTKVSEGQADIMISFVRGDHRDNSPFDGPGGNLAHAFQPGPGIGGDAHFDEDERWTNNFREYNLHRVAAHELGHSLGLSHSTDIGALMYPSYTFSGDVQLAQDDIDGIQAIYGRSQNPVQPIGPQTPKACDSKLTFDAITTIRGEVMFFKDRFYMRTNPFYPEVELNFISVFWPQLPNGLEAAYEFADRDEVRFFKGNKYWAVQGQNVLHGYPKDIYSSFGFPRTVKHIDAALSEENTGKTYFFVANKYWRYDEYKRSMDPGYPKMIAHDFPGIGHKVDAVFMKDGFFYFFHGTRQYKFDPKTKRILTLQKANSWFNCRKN

[6] = molecular target: Stromelysin-2 (Homo sapiens, UniProt P09238); assay: Inhibition of human recombinant MMP-10 using […]-Pro-Lys-Pro-Val-Glu-Nval-Trp-Arg-Lys(Dnp)-NH2 as substrate preincubated for 30 mins followed by substrate addition by fluorescence based analysis
Sequence of Stromelysin-2 (P09238 whole entry): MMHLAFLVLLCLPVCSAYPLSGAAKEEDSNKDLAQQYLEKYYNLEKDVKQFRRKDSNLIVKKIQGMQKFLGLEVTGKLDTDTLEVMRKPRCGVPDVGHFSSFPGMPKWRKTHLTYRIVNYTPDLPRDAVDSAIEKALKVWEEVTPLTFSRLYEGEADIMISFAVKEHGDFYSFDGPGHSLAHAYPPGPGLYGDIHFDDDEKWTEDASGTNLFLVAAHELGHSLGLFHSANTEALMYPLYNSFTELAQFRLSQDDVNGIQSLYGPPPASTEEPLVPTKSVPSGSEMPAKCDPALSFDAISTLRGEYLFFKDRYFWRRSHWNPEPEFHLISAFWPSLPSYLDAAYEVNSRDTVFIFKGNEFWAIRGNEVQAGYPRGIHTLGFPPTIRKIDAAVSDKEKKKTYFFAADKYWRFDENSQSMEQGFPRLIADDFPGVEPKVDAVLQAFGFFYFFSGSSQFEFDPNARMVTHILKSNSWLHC

[7] = Drug distribution in western atherogenic diet fed ApoE-/- mouse myocardium assessed as myocardial retention at […], iv administered as bolus injection measured for 60 mins by PET analysis; type: ADME, organism-based; conditions: in vivo, 1 h
Procedure, shortened: (§1)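 A 10 min transmission scan preceded tail-vein IV bolus of radiotracer (~7.5 MBq, over 30 s) in diet-fed ApoE-/- mice. Dynamic whole-body PET ran for 60 min (4×15 s, 4×1 min, 11×5 min frames), corrected for attenuation and scatter, 3D-OSEM/MAP reconstruction. Volumetric organ ROIs gave %ID·cc⁻¹ time-activity curves; n = 2 per group.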

[8] = Drug distribution in western atherogenic diet fed ApoE-/- mouse liver at […], iv administered as bolus injection measured for 60 mins by PET analysis; type: ADME, organism-based; conditions: in vivo, 1 h; procedure, shortened: as §1
[9] = Tmax in western atherogenic diet fed ApoE-/- mouse blood at […], iv administered as bolus injection measured for 60 mins by PET analysis; type: ADME, organism-based; conditions: in vivo, 1 h; procedure, shortened: as §1
[10] = Drug distribution in western atherogenic diet fed ApoE-/- mouse lung at […], iv administered as bolus injection measured for 30 mins by gamma counter analysis; type: ADME, organism-based; conditions: in vivo, 0.5 h
Procedure, shortened: (§2)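 Diet-fed male ApoE-/- mice (39 ± 5 g, n = 4-6) under 2% isoflurane received radiotracer (~7.5 MBq, 100-200 µL) IV by tail-vein bolus over 30 s. After 30 min, blood was taken by cardiac puncture, then PBS/formalin perfusion and organ dissection. Uptake is decay-corrected %ID normalized to tissue mass (%ID/g).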

[11] = Drug distribution in western atherogenic diet fed ApoE-/- mouse fat tissue at […], iv administered as bolus injection measured for 30 mins by gamma counter analysis; type: ADME, organism-based, Adipose tissue; conditions: in vivo, 0.5 h; procedure, shortened: as §2
[12] = Drug distribution in western atherogenic diet fed ApoE-/- mouse stomach at […], iv administered as bolus injection measured for 30 mins by gamma counter analysis; type: ADME, organism-based; conditions: in vivo, 0.5 h; procedure, shortened: as §2
[13] = Drug distribution in western atherogenic diet fed ApoE-/- mouse blood assessed as compound remaining at […], iv administered as bolus injection measured for 30 mins by gamma counter analysis; type: ADME, organism-based; conditions: in vivo, 0.5 h; procedure, shortened: as §2
[14] = Drug distribution in western atherogenic diet fed ApoE-/- mouse myocardium assessed as compound remaining at […], iv administered as bolus injection measured for 30 mins by gamma counter analysis; type: ADME, organism-based; conditions: in vivo, 0.5 h; procedure, shortened: as §2
[15] = Drug distribution in western atherogenic diet fed ApoE-/- mouse muscle tissue at […], iv administered as bolus injection measured for 30 mins by gamma counter analysis; type: ADME, organism-based; conditions: in vivo, 0.5 h; procedure, shortened: as §2
[16] = Stability in western atherogenic diet fed ApoE-/- mouse plasma assessed as intact compound level at ~75 MBq, iv administered as bolus injection and measured after 30 mins by gamma counter analysis; type: ADME, organism-based; conditions: read-out: Stability
Procedure, shortened: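 Blood was drawn by cardiac puncture into K₂EDTA tubes 30 min after IV radiotracer in diet-fed ApoE-/- mice. Optional IV pretreatment 15 min before: unlabelled analogue 2.5 mg/kg or WAY170523 7.5 mg/kg. Pooled protein-free plasma was spiked with standard and run on radio-HPLC (C18, ammonium formate/ACN). Fractions were collected each minute and gamma-counted to give the parent fraction.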

[17] = Drug distribution in western atherogenic diet fed ApoE-/- mouse bone at […], iv administered as bolus injection measured for 30 mins by gamma counter analysis; type: ADME, organism-based, Bone element; conditions: in vivo, 0.5 h; procedure, shortened: as §2
[18] = Drug distribution in western atherogenic diet fed ApoE-/- mouse aortic plaques at […], iv administered as bolus injection measured for 30 mins by Oil Red O staining based autoradiography; type: ADME, organism-based, Aorta; conditions: in vivo, 0.5 h
Procedure, shortened: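 Male ApoE-/- mice were fed a western atherogenic diet from 8 weeks of age for 13-16 weeks. Radiotracer (~7.5 MBq) was given IV by tail-vein bolus over 30 s. Blocking: unlabelled tracer analogue (2.5 mg/kg; DMA/propylene glycol/PEG400/water) or WAY170523 (7.5 mg/kg; DMSO/PEG400/water), both IV 15 min before. At 30 min, perfused aortae were exposed to a phosphor screen for 10 half-lives (%ID·mm⁻²), with ORO staining.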

[19] = Drug distribution in western atherogenic diet fed ApoE-/- mouse brain at […], iv administered as bolus injection measured for 30 mins by gamma counter analysis; type: ADME, organism-based; conditions: in vivo, 0.5 h; procedure, shortened: as §2
[20] = Drug distribution in western atherogenic diet fed ApoE-/- mouse spleen at […], iv administered as bolus injection measured for 30 mins by gamma counter analysis; type: ADME, organism-based; conditions: in vivo, 0.5 h; procedure, shortened: as §2
[21] = Stability of compound in 10% EtOH/saline assessed as compound degradation measured upto 75 mins by analytical radio-HPLC analysis; type: physicochemical; conditions: buffer, 1.25 h
Procedure, shortened: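 Radiotracer formulated in 10% EtOH/0.9% saline was held at room temperature up to 75 min. Samples were analysed by analytical radio-HPLC (C18, 0.1 M ammonium formate/ACN gradient, 1 mL·min⁻¹).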

[22] = Drug distribution in western atherogenic diet fed ApoE-/- mouse pancreas at […], iv administered as bolus injection measured for 30 mins by gamma counter analysis; type: ADME, organism-based; conditions: in vivo, 0.5 h; procedure, shortened: as §2
[23] = Drug distribution in western atherogenic diet fed ApoE-/- mouse intestine at […], iv administered as bolus injection measured for 30 mins by gamma counter analysis; type: ADME, organism-based; conditions: in vivo, 0.5 h; procedure, shortened: as §2
[24] = Drug distribution in western atherogenic diet fed ApoE-/- mouse kidney at […], iv administered as bolus injection measured for 60 mins by PET analysis; type: ADME, organism-based; conditions: in vivo, 1 h; procedure, shortened: as §1
[25] = Drug distribution in western atherogenic diet fed ApoE-/- mouse kidney at […], iv administered as bolus injection measured for 30 mins by gamma counter analysis; type: ADME, organism-based; conditions: in vivo, 0.5 h; procedure, shortened: as §2
[26] = Octanol/PBS distribution coefficient, logD of compound at pH 7.4 incubated for 10 mins under shaking condition by gamma counter analysis; type: physicochemical
Procedure, shortened: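 Radiotracer partitioning between 1-octanol and 1× PBS at pH 7.4. Mean ± standard error of two independent experiments, each in quadruplicate.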

| SMILES | IC50 [1] [nM] | IC50 [2] [nM] | IC50 [3] [nM] | IC50 [4] [nM] | IC50 [5] [nM] | IC50 [6] [nM] | also measured |
| --- | --- | --- | --- | --- | --- | --- | --- |
| COc1ccc(CCOc2c(F)ccc3nc(C(=O)NCc4ccc(OC)cc4)[nH]c(=O)c23)cc1 | 113 | – | – | – | – | – | – |
| Cc1cc(CNC(=O)c2nc3ccc(F)c(OCCc4ccc(O)cc4)c3c(=O)[nH]2)ccc1F | 12 | 2200 | > 10000 | > 10000 | > 10000 | 6900 | – |
| Cc1cc(CNC(=O)c2cc(C(=O)NCc3ccc(OCC[18F])cc3)ncn2)ccc1F | – | – | – | – | – | – | Drug uptake [7]: ~ 5 %ID/cc; Drug uptake [8]: ~ 12 %ID/cc |
| Cc1cc(CNC(=O)c2nc3ccc(F)c(OCCc4ccc(O[11CH3])cc4)c3c(=O)[nH]2)ccc1F | – | – | – | – | – | – | Tmax [9]: 37.5 s; Drug uptake [10]: ~ 2 % ID/g; Drug uptake [7]: < 0.5 %ID/cc; Drug uptake [11]: ~ 2 % ID/g; Drug uptake [12]: ~ 2 % ID/g; Drug uptake [13]: 1.83 % ID/g; Drug uptake [14]: ~ 1 % ID/g; Drug uptake [15]: ~ 2 % ID/g; remaining at 0.5 h [16]: 70%; Drug uptake [17]: ~ 2 % ID/g; Drug uptake [18]: 129.8 %ID.m^-2; Drug uptake [19]: ~ 2 % ID/g; Drug uptake [8]: 9.3 %ID/cc; Drug uptake [20]: ~ 2 % ID/g; Stability [21]: Stable; Drug uptake [22]: 3.27 % ID/g; Drug uptake [23]: < 7 % ID/g; Drug uptake [24]: 7.4 %ID/cc; Drug uptake [25]: < 7 % ID/g; logD at 10 min [26]: 3.76 |
| Cc1cc(CNC(=O)c2nc3ccc(F)c(OCCF)c3c(=O)[nH]2)ccc1F | 16 | 1200 | > 10000 | > 10000 | > 10000 | 3100 | – |

Continued, in another order:

| IC50 [1] [nM] | IC50 [2] [nM] | IC50 [3] [nM] | IC50 [4] [nM] | IC50 [5] [nM] | IC50 [6] [nM] | SMILES | also measured |
| --- | --- | --- | --- | --- | --- | --- | --- |
| 313 | – | – | – | – | – | COc1ccc(CNC(=O)c2nc3ccc(F)c(F)c3c(=O)[nH]2)cc1 | – |
| 127 | – | – | – | – | – | COc1ccc(CNC(=O)c2nc3ccc(F)c(OCCF)c3c(=O)[nH]2)cc1 | – |
| 118 | – | – | – | – | – | COc1cccc(CNC(=O)c2nc3ccc(F)c(F)c3c(=O)[nH]2)c1 | – |
| 48 | 1500 | > 10000 | > 10000 | > 10000 | 6800 | COc1ccc(CNC(=O)c2nc3ccc(F)c(OCCc4ccc(O)cc4)c3c(=O)[nH]2)cc1 | – |
